{"source": "ChEMBL document CHEMBL4145671", "about": "“Development of Kinase-Selective, Harmine-Based DYRK1A Inhibitors that Induce Pancreatic Human β-Cell Proliferation” (J Med Chem, 2018)", "key": {"[1]": {"molecular_target": "Dual specificity tyrosine-phosphorylation-regulated kinase 1A (Rattus norvegicus) (UniProt Q63470)", "test": "Inhibition of DYRK1A in rat R7T1 cells expressing expressing NFAT2-GFP assessed as induction of NFAT2-GFP nuclear translocation at 10 uM incubated for 24 hrs by", "type": "cell-based", "summary_of_the_method": "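Immortalized R7T1 rat beta cells infected with adenovirus expressing NFAT2-GFP for 48 h, then exposed to compound at 10 μM for a further 24 h. Cells imaged and NFAT2-GFP nuclear translocation scored as nuclear frequency, at least 1000 cells counted; n = 3, SEM.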"}, "[2]": {"system": "Pancreatic islet", "test": "Induction of beta-cell proliferation in human pancreatic islets at 30 uM incubated for 96 hrs by Ki67 and insulin immunolabelling method", "type": "functional, cell-based", "summary_of_the_method": "(§1)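 Human islets from the NIH/NIDDK IIDP dispersed onto coverslips with Accutase, then treated with compound or vehicle (0.1% DMSO) in RPMI1640 complete medium for 96 h. Cells fixed, stained for insulin and Ki67, imaged; Ki67/insulin double-positive and total insulin-positive cells counted. Islets from 3 to 5 adult donors, at least 1000 beta cells counted per donor; n = 4–5, SEM.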"}, "[3]": {"test": "Toxicity in human pancreatic islets at 30 uM", "type": "cell-based", "conditions": "pancreatic islet"}, "[4]": {"system": "Pancreatic islet", "test": "Induction of beta-cell proliferation in human pancreatic islets incubated for 96 hrs by Ki67 and insulin immunolabelling method", "type": "functional, cell-based", "summary_of_the_method": "as §1"}, "[5]": {"system": "Pancreatic islet", "test": "Induction of beta-cell proliferation in human pancreatic islets at 10 uM incubated for 96 hrs by Ki67 and insulin immunolabelling method", "type": "functional, cell-based", "summary_of_the_method": "as §1"}, "[6]": {"molecular_target": "Cyclin-dependent kinase 8 (Homo sapiens) (UniProt P49336)", "sequence (P49336 whole entry)": "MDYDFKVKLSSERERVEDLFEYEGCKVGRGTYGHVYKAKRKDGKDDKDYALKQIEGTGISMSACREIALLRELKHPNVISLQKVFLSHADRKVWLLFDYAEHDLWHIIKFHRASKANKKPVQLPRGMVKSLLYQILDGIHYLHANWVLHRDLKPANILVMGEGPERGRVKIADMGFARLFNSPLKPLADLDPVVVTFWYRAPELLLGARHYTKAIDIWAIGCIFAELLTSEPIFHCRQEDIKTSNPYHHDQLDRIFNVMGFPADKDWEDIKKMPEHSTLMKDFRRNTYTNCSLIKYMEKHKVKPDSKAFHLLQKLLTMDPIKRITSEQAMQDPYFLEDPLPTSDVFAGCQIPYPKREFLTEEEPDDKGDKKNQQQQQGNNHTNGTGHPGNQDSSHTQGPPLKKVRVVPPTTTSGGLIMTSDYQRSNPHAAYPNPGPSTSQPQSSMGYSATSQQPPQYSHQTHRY", "test": "Inhibition of human CDK8 expressed in bacterial expression system assessed as remaining enzyme activity at 10 uM by kinome scan assay"}, "[7]": {"molecular_target": "Serine/threonine-protein kinase 17B (Homo sapiens) (UniProt O94768)", "test": "Inhibition of human DRAK2 expressed in bacterial expression system assessed as remaining enzyme activity at 10 uM by kinome scan assay"}, "[8]": {"molecular_target": "Casein kinase II subunit alpha' (Homo sapiens) (UniProt P19784)", "test": "Inhibition of human CSNK2A2 expressed in mammalian expression system assessed as remaining enzyme activity at 10 uM by kinome scan assay"}, "[9]": {"molecular_target": "Casein kinase II subunit alpha (Homo sapiens) (UniProt P68400)", "test": "Inhibition of human CSNK2A1 expressed in mammalian expression system assessed as remaining enzyme activity at 10 uM by kinome scan assay"}, "[10]": {"molecular_target": "Death-associated protein kinase 3 (Homo sapiens) (UniProt O43293)", "test": "Inhibition of human DAPK3 expressed in bacterial expression system assessed as remaining enzyme activity at 10 uM by kinome scan assay"}, "[11]": {"molecular_target": "TGF-beta receptor type-2 (Homo sapiens) (UniProt P37173)", "sequence (P37173 whole entry)": "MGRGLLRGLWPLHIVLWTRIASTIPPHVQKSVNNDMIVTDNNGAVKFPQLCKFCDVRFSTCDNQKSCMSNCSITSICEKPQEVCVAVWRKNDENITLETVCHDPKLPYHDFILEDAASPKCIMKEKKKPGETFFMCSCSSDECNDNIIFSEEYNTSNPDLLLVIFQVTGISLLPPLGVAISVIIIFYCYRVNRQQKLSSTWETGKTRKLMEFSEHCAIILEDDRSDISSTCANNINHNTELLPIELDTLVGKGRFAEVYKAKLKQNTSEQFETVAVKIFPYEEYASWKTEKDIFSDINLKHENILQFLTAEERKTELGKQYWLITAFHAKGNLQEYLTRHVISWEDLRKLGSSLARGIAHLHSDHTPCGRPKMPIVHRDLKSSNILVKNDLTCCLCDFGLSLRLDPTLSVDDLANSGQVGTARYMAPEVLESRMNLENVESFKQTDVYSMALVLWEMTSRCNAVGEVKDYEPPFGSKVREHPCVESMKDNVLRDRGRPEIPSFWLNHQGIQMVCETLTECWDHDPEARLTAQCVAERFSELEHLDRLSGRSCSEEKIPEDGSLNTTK", "test": "Inhibition of human TGFBR2 expressed in bacterial expression system assessed as remaining enzyme activity at 10 uM by kinome scan assay"}, "[12]": {"molecular_target": "Serine/threonine-protein kinase pim-2 (Homo sapiens) (UniProt Q9P1W9)", "test": "Inhibition of human PIM2 expressed in bacterial expression system assessed as remaining enzyme activity at 10 uM by kinome scan assay"}, "[13]": {"molecular_target": "Serine/threonine-protein kinase pim-1 (Homo sapiens) (UniProt P11309)", "test": "Inhibition of human PIM1 expressed in bacterial expression system assessed as remaining enzyme activity at 10 uM by kinome scan assay"}, "[14]": {"molecular_target": "Dual specificity tyrosine-phosphorylation-regulated kinase 1B (Homo sapiens) (UniProt Q9Y463)", "sequence (Q9Y463 whole entry, looked up)": "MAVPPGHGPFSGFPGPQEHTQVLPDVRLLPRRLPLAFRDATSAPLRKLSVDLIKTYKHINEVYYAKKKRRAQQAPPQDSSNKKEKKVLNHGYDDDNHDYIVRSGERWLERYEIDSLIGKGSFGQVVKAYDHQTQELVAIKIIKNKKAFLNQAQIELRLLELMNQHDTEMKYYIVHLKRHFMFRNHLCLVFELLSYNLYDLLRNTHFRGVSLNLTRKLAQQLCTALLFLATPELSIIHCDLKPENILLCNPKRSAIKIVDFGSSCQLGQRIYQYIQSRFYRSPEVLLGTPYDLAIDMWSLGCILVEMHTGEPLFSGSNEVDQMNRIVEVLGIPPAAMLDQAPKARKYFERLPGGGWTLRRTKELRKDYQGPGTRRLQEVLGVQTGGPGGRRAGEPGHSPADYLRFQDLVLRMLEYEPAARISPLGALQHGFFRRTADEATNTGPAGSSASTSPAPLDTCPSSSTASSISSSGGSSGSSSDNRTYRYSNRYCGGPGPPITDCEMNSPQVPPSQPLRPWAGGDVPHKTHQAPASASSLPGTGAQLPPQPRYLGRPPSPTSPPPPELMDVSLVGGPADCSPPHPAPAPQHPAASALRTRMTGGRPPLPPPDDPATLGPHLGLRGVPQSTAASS", "test": "Inhibition of human DYRK1B expressed in bacterial expression system assessed as remaining enzyme activity at 10 uM by kinome scan assay"}, "[15]": {"molecular_target": "Cyclin-dependent kinase 19 (Homo sapiens) (UniProt Q9BWU1)", "test": "Inhibition of human CDK11 expressed in bacterial expression system assessed as remaining enzyme activity at 10 uM by kinome scan assay"}, "[16]": {"molecular_target": "Citron Rho-interacting kinase (Homo sapiens) (UniProt O14578)", "test": "Inhibition of human CIT expressed in bacterial expression system assessed as remaining enzyme activity at 10 uM by kinome scan assay"}, "[17]": {"molecular_target": "Phosphatidylinositol 5-phosphate 4-kinase type-2 gamma (Homo sapiens) (UniProt Q8TBX8)", "sequence (Q8TBX8 whole entry)": "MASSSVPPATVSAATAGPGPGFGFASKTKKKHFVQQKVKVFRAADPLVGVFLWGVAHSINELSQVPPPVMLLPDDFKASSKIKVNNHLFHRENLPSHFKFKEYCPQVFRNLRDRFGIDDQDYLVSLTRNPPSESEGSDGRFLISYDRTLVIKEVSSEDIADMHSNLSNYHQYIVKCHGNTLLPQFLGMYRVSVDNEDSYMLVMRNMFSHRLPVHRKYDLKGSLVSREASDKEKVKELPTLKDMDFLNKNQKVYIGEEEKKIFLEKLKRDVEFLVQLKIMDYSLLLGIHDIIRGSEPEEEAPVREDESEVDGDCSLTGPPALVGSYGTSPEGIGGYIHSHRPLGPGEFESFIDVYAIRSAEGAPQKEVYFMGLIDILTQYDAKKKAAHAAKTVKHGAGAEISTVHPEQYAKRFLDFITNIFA", "test": "Inhibition of human PIP5K2C expressed in mammalian expression system assessed as remaining enzyme activity at 10 uM by kinome scan assay"}, "[18]": {"molecular_target": "Phosphatidylinositol 4-kinase beta (Homo sapiens) (UniProt Q9UBF8)", "test": "Inhibition of human PIK4CB expressed in mammalian expression system assessed as remaining enzyme activity at 10 uM by kinome scan assay"}, "[19]": {"molecular_target": "Casein kinase I isoform alpha (Homo sapiens) (UniProt P48729)", "sequence (P48729 2-337 limits assumed)": "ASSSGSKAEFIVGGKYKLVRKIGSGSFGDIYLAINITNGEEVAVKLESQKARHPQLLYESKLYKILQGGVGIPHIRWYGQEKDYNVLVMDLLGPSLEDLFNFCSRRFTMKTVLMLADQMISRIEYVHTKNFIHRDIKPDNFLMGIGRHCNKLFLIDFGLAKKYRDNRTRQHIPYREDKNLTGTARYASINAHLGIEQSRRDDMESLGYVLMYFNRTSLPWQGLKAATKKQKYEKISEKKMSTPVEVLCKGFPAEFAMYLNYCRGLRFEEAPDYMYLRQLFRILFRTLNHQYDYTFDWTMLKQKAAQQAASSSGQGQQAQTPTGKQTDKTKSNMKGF", "test": "Inhibition of human CSNK1A1 expressed in mammalian expression system assessed as remaining enzyme activity at 10 uM by kinome scan assay"}, "[20]": {"molecular_target": "Ribosomal protein S6 kinase alpha-4 (Homo sapiens) (UniProt O75676)", "sequence (O75676 whole entry, looked up)": "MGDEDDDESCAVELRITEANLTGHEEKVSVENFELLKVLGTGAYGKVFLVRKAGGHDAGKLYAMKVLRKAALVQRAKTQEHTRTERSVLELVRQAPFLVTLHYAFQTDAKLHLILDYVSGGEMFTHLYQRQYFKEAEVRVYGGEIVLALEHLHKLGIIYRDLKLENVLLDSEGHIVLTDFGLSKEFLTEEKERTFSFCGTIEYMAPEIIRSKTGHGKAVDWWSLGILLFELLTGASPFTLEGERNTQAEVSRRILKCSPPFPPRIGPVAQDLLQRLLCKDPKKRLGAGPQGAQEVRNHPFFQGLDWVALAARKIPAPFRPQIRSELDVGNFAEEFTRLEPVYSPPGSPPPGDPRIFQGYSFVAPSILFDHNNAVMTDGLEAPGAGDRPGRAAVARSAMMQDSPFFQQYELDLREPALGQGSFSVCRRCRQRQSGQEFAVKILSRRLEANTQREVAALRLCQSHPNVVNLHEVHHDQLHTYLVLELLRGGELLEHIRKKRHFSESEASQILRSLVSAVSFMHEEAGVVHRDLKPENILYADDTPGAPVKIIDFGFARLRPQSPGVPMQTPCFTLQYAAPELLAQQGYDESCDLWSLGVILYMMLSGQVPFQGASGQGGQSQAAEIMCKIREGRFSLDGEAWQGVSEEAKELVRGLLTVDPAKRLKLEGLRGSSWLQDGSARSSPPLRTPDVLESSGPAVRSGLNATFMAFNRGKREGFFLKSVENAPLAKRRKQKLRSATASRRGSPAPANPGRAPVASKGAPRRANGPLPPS", "test": "Inhibition of human RPS6KA4 (Kin.Dom.2-C-terminal) expressed in mammalian expression system assessed as remaining enzyme activity at 10 uM by kinome scan assay"}, "[21]": {"molecular_target": "Death-associated protein kinase 2 (Homo sapiens) (UniProt Q9UIK4)", "test": "Inhibition of human DAPK2 expressed in bacterial expression system assessed as remaining enzyme activity at 10 uM by kinome scan assay"}, "[22]": {"molecular_target": "Cyclin-dependent kinase 7 (Homo sapiens) (UniProt P50613)", "test": "Inhibition of human CDK7 expressed in mammalian expression system assessed as remaining enzyme activity at 10 uM by kinome scan assay"}, "[23]": {"molecular_target": "Death-associated protein kinase 1 (Homo sapiens) (UniProt P53355)", "test": "Inhibition of human DAPK1 expressed in bacterial expression system assessed as remaining enzyme activity at 10 uM by kinome scan assay"}, "[24]": {"molecular_target": "Homeodomain-interacting protein kinase 2 (Homo sapiens) (UniProt Q9H2X6)", "test": "Inhibition of human HIPK2 expressed in mammalian expression system assessed as remaining enzyme activity at 10 uM by kinome scan assay"}, "[25]": {"molecular_target": "Interleukin-1 receptor-associated kinase 1 (Homo sapiens) (UniProt P51617)", "test": "Inhibition of human IRAK1 expressed in mammalian expression system assessed as remaining enzyme activity at 10 uM by kinome scan assay"}, "[26]": {"molecular_target": "Casein kinase I isoform gamma-2 (Homo sapiens) (UniProt P78368)", "sequence (P78368 whole entry, looked up, canonical isoform)": "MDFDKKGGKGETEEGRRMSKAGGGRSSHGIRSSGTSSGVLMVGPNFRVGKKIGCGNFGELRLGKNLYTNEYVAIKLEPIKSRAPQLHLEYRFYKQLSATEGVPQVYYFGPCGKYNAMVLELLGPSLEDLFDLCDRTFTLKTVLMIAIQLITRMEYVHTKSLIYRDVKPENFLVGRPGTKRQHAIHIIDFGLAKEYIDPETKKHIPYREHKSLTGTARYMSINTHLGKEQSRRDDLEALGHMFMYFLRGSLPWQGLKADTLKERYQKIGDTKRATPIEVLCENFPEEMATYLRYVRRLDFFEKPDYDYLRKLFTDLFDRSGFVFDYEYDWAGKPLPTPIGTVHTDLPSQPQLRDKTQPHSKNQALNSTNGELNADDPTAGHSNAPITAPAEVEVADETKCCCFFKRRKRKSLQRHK", "test": "Inhibition of human CSNK1G2 expressed in bacterial expression system assessed as remaining enzyme activity at 10 uM by kinome scan assay"}, "[27]": {"molecular_target": "Interleukin-1 receptor-associated kinase 3 (Homo sapiens) (UniProt Q9Y616)", "test": "Inhibition of human IRAK3 expressed in bacterial expression system assessed as remaining enzyme activity at 10 uM by kinome scan assay"}, "[28]": {"molecular_target": "Homeodomain-interacting protein kinase 3 (Homo sapiens) (UniProt Q9H422)", "sequence (Q9H422 whole entry, looked up)": "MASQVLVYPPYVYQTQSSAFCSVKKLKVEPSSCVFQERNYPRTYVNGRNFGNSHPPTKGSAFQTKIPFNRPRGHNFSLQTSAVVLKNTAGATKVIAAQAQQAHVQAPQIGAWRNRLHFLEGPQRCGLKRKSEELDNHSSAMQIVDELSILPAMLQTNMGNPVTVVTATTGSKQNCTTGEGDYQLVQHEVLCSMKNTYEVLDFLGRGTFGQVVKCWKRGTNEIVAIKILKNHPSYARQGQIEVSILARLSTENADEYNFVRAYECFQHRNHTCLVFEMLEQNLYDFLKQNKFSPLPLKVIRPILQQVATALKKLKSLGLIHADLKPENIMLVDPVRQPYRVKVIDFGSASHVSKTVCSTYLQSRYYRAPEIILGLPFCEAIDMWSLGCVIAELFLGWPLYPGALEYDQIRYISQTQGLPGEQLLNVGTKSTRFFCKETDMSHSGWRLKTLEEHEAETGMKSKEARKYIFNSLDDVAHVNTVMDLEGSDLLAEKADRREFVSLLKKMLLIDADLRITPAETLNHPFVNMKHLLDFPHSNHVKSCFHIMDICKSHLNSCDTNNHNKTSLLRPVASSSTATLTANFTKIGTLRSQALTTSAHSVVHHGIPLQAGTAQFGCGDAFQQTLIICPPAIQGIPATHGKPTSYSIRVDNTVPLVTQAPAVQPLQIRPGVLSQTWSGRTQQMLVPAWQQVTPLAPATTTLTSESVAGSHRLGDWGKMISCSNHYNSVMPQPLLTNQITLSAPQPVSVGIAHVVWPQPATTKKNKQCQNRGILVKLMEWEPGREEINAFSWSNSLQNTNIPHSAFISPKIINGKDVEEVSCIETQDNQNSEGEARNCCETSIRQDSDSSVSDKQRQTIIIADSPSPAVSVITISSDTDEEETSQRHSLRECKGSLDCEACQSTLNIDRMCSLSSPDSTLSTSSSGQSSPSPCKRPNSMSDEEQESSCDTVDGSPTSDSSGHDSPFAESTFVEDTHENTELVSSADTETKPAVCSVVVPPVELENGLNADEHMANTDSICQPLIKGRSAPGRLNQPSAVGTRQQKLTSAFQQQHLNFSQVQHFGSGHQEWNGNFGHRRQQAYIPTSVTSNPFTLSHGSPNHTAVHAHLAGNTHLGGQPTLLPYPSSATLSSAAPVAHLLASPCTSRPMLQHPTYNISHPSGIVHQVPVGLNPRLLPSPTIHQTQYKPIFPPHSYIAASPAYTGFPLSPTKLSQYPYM", "test": "Inhibition of human HIPK3 expressed in mammalian expression system assessed as remaining enzyme activity at 10 uM by kinome scan assay"}, "[29]": {"molecular_target": "Homeodomain-interacting protein kinase 1 (Homo sapiens) (UniProt Q86Z02)", "test": "Inhibition of human HIPK1 expressed in mammalian expression system assessed as remaining enzyme activity at 10 uM by kinome scan assay"}, "[30]": {"test": "Toxicity in human pancreatic islets at >10 uM", "conditions": "pancreatic islet"}, "[31]": {"molecular_target": "Cyclin-dependent kinase-like 5 (Homo sapiens) (UniProt O76039)", "test": "Inhibition of human CDKL5 expressed in mammalian expression system assessed as remaining enzyme activity at 10 uM by kinome scan assay"}}, "note": "Calls of active or inactive are those of the source. No cut-off for these calls is given here.", "data": [{"molecule": "COc1ccc2c(c1)[nH]c1c(CO)nccc12", "values": [{"measurement": "inhibition", "setting": "[1]", "value": "Active"}, {"measurement": "Activity", "setting": "[2]", "value": "Active"}, {"measurement": "Activity", "setting": "[3]", "value": "Non-Toxic"}, {"measurement": "Activity", "setting": "[4]", "value": "Dose-dependent effect"}, {"measurement": "Activity", "setting": "[5]", "value": "Active"}]}, {"molecule": "COc1ccc2c(c1)[nH]c1c(N3CCCC3Cc3ccccc3)nccc12", "note": "(stereo not given)", "values": [{"measurement": "Activity", "setting": "[5]", "value": "inactive"}]}, {"molecule": "COc1ccc2c(c1)[nH]c1c(C)nc(CO)cc12", "values": [{"measurement": "inhibition", "setting": "[1]", "value": "Active"}, {"measurement": "Activity", "setting": "[6]", "value": 0, "unit": "%"}, {"measurement": "Activity", "setting": "[2]", "value": "Active"}, {"measurement": "Activity", "setting": "[3]", "value": "Non-Toxic"}, {"measurement": "Activity", "setting": "[4]", "value": "Dose-dependent effect"}, {"measurement": "Activity", "setting": "[5]", "value": "Active"}]}, {"molecule": "COc1ccc2c(c1)[nH]c1c(C(C)=O)nccc12", "values": [{"measurement": "Activity", "setting": "[2]", "value": "Active"}]}, {"molecule": "COc1ccc2c(c1)[nH]c1c(N3CCCC3)nccc12", "values": [{"measurement": "Activity", "setting": "[5]", "value": "inactive"}]}, {"molecule": "COc1ccc2c(c1)[nH]c1c(Cl)nccc12", "values": [{"measurement": "Activity", "setting": "[2]", "value": "Active"}, {"measurement": "Activity", "setting": "[5]", "value": "Active"}]}, {"molecule": "COc1ccc2c(c1)[nH]c1c(N3CCC3)nccc12", "values": [{"measurement": "Activity", "setting": "[5]", "value": "Active"}]}, {"molecule": "COc1ccc2c(c1)[nH]c1c(C)nccc12", "note": "[HARMINE]", "values": [{"measurement": "Activity", "setting": "[7]", "value": 73, "unit": "%"}, {"measurement": "Activity", "setting": "[8]", "value": 23, "unit": "%"}, {"measurement": "Activity", "setting": "[9]", "value": 11, "unit": "%"}, {"measurement": "Activity", "setting": "[10]", "value": 69, "unit": "%"}, {"measurement": "Activity", "setting": "[11]", "value": 78, "unit": "%"}, {"measurement": "Activity", "setting": "[12]", "value": 39, "unit": "%"}, {"measurement": "Activity", "setting": "[13]", "value": 45, "unit": "%"}, {"measurement": "Activity", "setting": "[14]", "value": 6.1, "unit": "%"}, {"measurement": "Activity", "setting": "[15]", "value": 83, "unit": "%"}, {"measurement": "Activity", "setting": "[6]", "value": 55, "unit": "%"}, {"measurement": "Activity", "setting": "[16]", "value": 29, "unit": "%"}, {"measurement": "Activity", "setting": "[17]", "value": 36, "unit": "%"}, {"measurement": "Activity", "setting": "[18]", "value": 12, "unit": "%"}, {"measurement": "Activity", "setting": "[19]", "value": 15, "unit": "%"}, {"measurement": "Activity", "setting": "[20]", "value": 40, "unit": "%"}, {"measurement": "Activity", "setting": "[21]", "value": 72, "unit": "%"}, {"measurement": "Activity", "setting": "[22]", "value": 21, "unit": "%"}, {"measurement": "Activity", "setting": "[23]", "value": 78, "unit": "%"}, {"measurement": "Activity", "setting": "[24]", "value": 8.6, "unit": "%"}, {"measurement": "Activity", "setting": "[25]", "value": 17, "unit": "%"}, {"measurement": "Activity", "setting": "[26]", "value": 19, "unit": "%"}, {"measurement": "Activity", "setting": "[27]", "value": 15, "unit": "%"}, {"measurement": "Activity", "setting": "[28]", "value": 9.4, "unit": "%"}, {"measurement": "Activity", "setting": "[29]", "value": 21, "unit": "%"}, {"measurement": "Activity", "setting": "[5]", "value": "Active"}, {"measurement": "Activity", "setting": "[30]", "value": "Toxic"}, {"measurement": "Activity", "setting": "[31]", "value": 100, "unit": "%"}]}, {"molecule": "COc1ccc2c(c1)[nH]c1c(N3CCCC3c3ccccc3)nccc12", "note": "(stereo not given)", "values": [{"measurement": "Activity", "setting": "[5]", "value": "inactive"}]}]}
